This is an account of results in ChEMBL document CHEMBL2146445, “Discovery of BIIB042, a Potent, Selective, and Orally Bioavailable γ-Secretase Modulator” (ACS Med Chem Lett, 2011).

The target in one data set is Gamma-secretase. The data set is described as follows: Modulation of gamma-secretase in human H4 cells expressing wild type APP assessed as reduction in amyloid beta42 level. In kind it is cell-based.
In data set [1] the test system is Plasma. Put plainly: Fraction unbound in dog plasma. In kind it is ADME, cell-free, Canis lupus familiaris.
Data set [2] deals with T1, Prostaglandin G/H synthase 2 (Homo sapiens, UniProt P35354).
T1 sequence (P35354 whole entry): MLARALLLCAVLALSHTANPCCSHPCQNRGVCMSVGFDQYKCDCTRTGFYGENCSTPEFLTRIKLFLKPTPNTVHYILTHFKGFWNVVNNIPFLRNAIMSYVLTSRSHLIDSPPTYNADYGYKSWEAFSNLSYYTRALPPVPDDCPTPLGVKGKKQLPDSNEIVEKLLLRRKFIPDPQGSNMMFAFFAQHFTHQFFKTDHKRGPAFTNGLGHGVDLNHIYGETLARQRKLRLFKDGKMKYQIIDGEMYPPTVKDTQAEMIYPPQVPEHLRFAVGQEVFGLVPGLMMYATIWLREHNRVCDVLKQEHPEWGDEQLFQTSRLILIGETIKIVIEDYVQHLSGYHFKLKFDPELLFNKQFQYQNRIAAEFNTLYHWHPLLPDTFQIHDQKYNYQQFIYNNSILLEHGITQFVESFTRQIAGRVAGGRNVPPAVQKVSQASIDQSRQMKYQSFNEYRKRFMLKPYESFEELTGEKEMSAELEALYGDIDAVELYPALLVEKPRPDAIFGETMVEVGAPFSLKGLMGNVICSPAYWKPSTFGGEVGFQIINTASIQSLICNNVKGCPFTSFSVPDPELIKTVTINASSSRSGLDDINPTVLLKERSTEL
The data set is described as follows: Inhibition of COX2.

In another data set the test system is Cynomolgus monkey. Put plainly: Antialzheimer activity in cynomolgus monkey assessed as reduction in amyloid beta 42 level in plasma at 10 mg/kg, po at 5 hrs. The class given is functional, Macaca fascicularis. Also on record: scale not given: the % may be the effect or the level left.
Data set [3] concerns Plasma. The data set is described as follows: Fraction unbound in mouse plasma. The class given is ADME, cell-free.
In a further data set the target is Cytochrome P450 2C9 (Homo sapiens, UniProt P11712). Put plainly: Inhibition of human CYP2C9. In kind it is ADME.
A further data set has as its system Brain. Put plainly: Drug uptake in CF1 mouse brain at 10 mg/kg, po. In kind it is ADME, organism-based. Set-up: dose 10 mg/kg, route oral. Conditions: in vivo, read-out: Drug uptake. The gist of the method:
(§1)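 Wild-type CF-1 mice received a single oral dose as a solution in ethanol:propylene glycol:10% solutol (1:1:8). Animals were sacrificed 4 h after dosing. Brain and plasma were collected for drug concentration and Aβ levels. Aβ change was expressed relative to vehicle-treated controls.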

For data set [4], the target named is Prostaglandin G/H synthase 1 (Homo sapiens, UniProt P23219). Put plainly: Inhibition of COX1.
Data set [5] relates to Plasma. Put plainly: Fraction unbound in rat plasma. The class given is ADME, cell-free.
The test system of data set [6] is Plasma. The data set is described as follows: Plasma concentration in CF1 mouse at 10 mg/kg, po. Set-up: dose 10 mg/kg, route oral. To be noted: in vivo. The class given is ADME, organism-based. The gist of the method: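 Wild-type (CF-1) mice given compound orally as a solution in ethanol:propylene glycol:10% solutol (1:1:8). Animals sacrificed 4 h post-dose; brain and plasma collected for drug exposure and Aβ levels.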

A short description of data set [7]: Modulation of gamma-secretase in CHO cells overexpressing APP V717 mutant assessed as reduction in amyloid beta42 level after 17 hrs by ELISA. In kind it is cell-based. Conditions: Cricetulus griseus. The gist of the method:
(§2)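 CHO cells overexpressing APP V717F; Aβ42, Aβ40 and Aβ38 quantified together in each well by multiplex Aβ ELISA. EC50 is the mean of at least two determinations.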
On the technique in general: An ELISA detects its analyte on a solid surface through an enzyme-linked reagent.

The test system of data set [8] is Plasma. Put plainly: Fraction unbound in monkey plasma. Conditions: rhesus monkey. The class given is ADME, cell-free, Macaca mulatta.
Data set [9] can be described thus: Apparent permeability across human Caco2 cells. The class given is ADME, cell-based. To be noted: Caco-2. (In general: Passage across Caco-2 layers is used to estimate intestinal permeability.)
Another data set has as its system Mus musculus. Put plainly: Antialzheimer activity in CF1 mouse assessed as reduction in amyloid beta 42 level in brain at 10 mg/kg, po. In kind it is functional. Set-up: scale not given: the % may be the effect or the level left. The essentials:
as §1

The target in data set [10] is Voltage-gated inwardly rectifying potassium channel KCNH2 (Homo sapiens, UniProt Q12809). The data set is described as follows: Inhibition of human ERG by patch clamp assay. The essentials:
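hERG was tested in an automated FastPatch patch-clamp assay, giving an EC50 readout.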
A general note: In patch-clamp work, channel activity is measured electrically.

Data set [11] can be described thus: Modulation of gamma-secretase in CHO cells overexpressing APP V717 mutant assessed as increase in amyloid beta38 level after 17 hrs by ELISA. The class given is cell-based. To be noted: Cricetulus griseus. The gist of the method: as §2
The target in the next data set is T2, Cytochrome P450 1A2 (Homo sapiens, UniProt P05177).
T2 sequence (P05177 whole entry): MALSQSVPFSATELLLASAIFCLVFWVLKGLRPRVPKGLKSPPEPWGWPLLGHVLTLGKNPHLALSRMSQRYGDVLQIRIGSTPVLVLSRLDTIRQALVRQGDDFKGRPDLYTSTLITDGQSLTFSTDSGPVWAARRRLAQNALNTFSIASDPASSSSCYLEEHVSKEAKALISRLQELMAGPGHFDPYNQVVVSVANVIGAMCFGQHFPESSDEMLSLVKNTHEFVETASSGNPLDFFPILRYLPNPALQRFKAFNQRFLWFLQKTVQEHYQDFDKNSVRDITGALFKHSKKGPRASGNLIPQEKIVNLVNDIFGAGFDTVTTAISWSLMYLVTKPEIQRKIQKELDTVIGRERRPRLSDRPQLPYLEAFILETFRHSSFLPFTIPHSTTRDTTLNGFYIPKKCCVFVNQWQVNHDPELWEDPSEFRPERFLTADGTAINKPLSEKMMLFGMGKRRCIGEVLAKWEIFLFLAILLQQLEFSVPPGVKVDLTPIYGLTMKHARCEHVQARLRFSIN
Put plainly: Inhibition of human CYP1A2. The class given is ADME.

The subject of another data set is Rattus norvegicus. The data set is described as follows: Antialzheimer activity in Fischer rat assessed as reduction in amyloid beta 42 level in brain at 10 mg/kg, po. The class given is functional. Also on record: scale not given: the % may be the effect or the level left.
The subject of a further data set is Salmonella typhimurium. Put plainly: Mutagenicity in Salmonella typhimurium. In kind it is toxicity, organism-based. Conditions: salmonella enterica subsp. enterica serovar typhimurium.
A further data set concerns the target Cytochrome P450 2C19 (Homo sapiens, UniProt P33261). The data set is described as follows: Inhibition of human CYP2C19. The class given is ADME.
In data set [12] the test system is Plasma. The data set is described as follows: Fraction unbound in human plasma. The class given is ADME, cell-free.
The next data set has as its target Cytochrome P450 2D6 (Homo sapiens, UniProt P10635). Put plainly: Inhibition of human CYP2D6. The class given is ADME.

Sequence of Cytochrome P450 2C19 (P33261 whole entry): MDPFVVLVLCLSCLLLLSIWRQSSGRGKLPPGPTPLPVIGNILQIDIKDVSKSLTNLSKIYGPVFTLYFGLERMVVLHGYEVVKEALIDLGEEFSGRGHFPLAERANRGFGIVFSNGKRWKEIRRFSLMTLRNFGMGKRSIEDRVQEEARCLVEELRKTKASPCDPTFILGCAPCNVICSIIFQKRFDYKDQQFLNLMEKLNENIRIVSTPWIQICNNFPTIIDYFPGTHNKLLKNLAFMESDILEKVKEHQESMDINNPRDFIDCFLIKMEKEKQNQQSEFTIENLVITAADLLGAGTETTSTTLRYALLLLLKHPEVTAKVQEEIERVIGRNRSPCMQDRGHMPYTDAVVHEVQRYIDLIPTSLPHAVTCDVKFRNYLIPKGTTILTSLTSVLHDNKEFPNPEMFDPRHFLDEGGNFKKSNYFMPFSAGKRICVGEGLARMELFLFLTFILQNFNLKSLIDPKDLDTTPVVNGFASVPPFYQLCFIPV
Sequence of Cytochrome P450 2D6 (P10635 whole entry): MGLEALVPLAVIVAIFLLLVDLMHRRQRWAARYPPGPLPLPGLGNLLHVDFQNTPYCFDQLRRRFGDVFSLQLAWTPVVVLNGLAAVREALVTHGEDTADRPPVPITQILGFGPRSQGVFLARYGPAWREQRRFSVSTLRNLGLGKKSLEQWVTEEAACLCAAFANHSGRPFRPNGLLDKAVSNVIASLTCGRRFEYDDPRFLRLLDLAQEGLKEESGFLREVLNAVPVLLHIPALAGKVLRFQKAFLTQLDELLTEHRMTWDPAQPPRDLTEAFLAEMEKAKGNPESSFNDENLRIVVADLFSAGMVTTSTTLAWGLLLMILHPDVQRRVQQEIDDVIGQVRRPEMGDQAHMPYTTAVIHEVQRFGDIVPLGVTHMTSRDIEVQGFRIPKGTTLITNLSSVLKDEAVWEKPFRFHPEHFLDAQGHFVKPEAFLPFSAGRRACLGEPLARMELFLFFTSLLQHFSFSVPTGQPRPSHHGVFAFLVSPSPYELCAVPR
Sequence of Voltage-gated inwardly rectifying potassium channel KCNH2 (Q12809 whole entry): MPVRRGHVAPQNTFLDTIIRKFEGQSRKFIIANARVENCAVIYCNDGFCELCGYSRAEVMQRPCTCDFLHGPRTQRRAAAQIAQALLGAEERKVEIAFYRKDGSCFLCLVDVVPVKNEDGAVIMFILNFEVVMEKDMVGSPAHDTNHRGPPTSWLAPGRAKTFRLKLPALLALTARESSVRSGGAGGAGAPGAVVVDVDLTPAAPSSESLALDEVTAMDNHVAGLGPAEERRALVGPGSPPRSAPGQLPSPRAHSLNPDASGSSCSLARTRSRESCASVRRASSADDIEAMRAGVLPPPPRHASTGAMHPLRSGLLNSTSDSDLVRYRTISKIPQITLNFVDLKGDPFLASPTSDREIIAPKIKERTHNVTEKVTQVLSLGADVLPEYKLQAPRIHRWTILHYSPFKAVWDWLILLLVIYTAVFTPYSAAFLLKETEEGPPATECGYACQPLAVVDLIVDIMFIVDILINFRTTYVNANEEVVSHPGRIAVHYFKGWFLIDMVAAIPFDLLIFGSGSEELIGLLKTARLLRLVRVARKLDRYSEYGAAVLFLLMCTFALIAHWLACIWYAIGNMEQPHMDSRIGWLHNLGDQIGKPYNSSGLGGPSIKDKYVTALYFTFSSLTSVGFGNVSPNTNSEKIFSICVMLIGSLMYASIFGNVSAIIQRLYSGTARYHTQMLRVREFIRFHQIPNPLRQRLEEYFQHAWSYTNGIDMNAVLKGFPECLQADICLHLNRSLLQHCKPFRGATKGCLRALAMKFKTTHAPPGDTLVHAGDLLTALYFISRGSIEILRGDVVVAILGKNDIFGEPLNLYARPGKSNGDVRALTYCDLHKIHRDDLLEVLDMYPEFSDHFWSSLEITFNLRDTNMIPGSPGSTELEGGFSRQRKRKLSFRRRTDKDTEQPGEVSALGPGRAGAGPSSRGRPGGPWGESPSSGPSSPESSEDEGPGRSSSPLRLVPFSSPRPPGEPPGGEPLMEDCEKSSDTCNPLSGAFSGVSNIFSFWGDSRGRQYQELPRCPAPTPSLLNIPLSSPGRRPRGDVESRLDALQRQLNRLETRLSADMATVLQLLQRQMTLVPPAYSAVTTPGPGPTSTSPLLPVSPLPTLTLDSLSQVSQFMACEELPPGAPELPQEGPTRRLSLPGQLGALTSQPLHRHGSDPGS
Sequence of Cytochrome P450 2C9 (P11712 whole entry): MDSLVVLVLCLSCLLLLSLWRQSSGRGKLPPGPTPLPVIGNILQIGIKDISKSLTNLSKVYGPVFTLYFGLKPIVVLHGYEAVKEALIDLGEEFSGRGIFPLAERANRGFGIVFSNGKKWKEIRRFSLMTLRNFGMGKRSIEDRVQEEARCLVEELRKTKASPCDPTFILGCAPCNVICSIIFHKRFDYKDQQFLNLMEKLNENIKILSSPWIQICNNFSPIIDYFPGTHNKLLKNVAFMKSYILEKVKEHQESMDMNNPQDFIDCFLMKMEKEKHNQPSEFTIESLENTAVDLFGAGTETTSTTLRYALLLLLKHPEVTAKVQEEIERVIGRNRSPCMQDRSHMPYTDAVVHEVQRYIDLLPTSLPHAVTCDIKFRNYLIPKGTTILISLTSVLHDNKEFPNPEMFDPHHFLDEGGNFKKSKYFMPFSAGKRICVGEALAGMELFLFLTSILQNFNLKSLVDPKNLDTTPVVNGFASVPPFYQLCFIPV
Sequence of Prostaglandin G/H synthase 1 (P23219 whole entry): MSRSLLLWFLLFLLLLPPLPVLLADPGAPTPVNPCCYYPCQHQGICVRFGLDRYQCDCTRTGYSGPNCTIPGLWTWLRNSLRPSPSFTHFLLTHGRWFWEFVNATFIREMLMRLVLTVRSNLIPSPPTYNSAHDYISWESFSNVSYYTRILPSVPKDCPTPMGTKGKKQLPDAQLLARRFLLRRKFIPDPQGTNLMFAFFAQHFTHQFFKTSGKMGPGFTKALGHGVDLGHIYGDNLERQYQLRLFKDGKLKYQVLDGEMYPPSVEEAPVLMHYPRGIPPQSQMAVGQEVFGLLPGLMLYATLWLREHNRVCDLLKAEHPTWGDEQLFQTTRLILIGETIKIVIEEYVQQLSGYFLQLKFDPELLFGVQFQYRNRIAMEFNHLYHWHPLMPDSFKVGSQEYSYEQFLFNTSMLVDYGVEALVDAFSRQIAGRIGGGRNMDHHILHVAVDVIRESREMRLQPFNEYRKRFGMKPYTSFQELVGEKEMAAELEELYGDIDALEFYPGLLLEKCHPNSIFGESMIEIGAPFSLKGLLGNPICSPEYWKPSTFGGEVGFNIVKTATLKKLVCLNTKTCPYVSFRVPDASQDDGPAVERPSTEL

For `CC1CCN([C@H](c2ccc(F)cc2)c2ccc([C@@H](C)C(=O)O)cc2-c2ccc(C(F)(F)F)cc2)CC1`, the EC50 (in general, the concentration that produces a half-maximal response) at Gamma-secretase stood at 0.07 µM; in [7], 0.17 µM; in data set [10] it was 15 µM; in data set [11] it was 0.15 µM. Besides, the Fu in the data set with Plasma [1], with Plasma [3], in the data set with Plasma [5], in the data set on Plasma [8] and in the data set with Plasma [12] was below 0.1% in each case. Further, the IC50 (usually the concentration needed to halve the response being measured) in data set [2] is 27 µM; at Cytochrome P450 2C9, above 35 µM; in [4], 35 µM; at Cytochrome P450 1A2 it was above 35 µM; at Cytochrome P450 2C19, above 35 µM; against Cytochrome P450 2D6, above 35 µM. The Activity in the data set with Cynomolgus monkey was 30%; with Mus musculus it was 40%; in the data set on Rattus norvegicus it was 30%; with Salmonella typhimurium, “Non-toxic”. For the same molecule, the concentration with Brain amounted to 4.6 µM; with Plasma [6] it was 10 µM. For the same molecule, the Papp – broadly, a coefficient for how fast a substance crosses the barrier – in data set [9] was 43.8 ×10⁻⁶ cm/s.
